# In ChEMBL document CHEMBL4251721, “Imidazole Alkaloids and Their Zinc Complexes from the Calcareous Marine Sponge Leucetta chagosensis” (J Nat Prod, 2018):
# Calls of active or inactive are those of the source. The calls are words filed in the database; no cut-off is given here.
# How the values were obtained:
# THP-1 [1] = test: Antiinflammatory activity in human THP1 cells assessed as inhibition of LPS-stimulated IL-6 production by measuring IL-6 level in serum at 10 uM preincubated for 2 hrs followed by LPS addition measured after 22 hrs by flow cytometry (reference value: 6100 +/- 200 pg/ml); format: functional
# MCF7 [2] = test: Induction of apoptosis in human MCF7 cells assessed as viable cells at 5 uM after 24 hrs by Annexin V-FITC/propidium iodide staining based flow cytometry (reference value: 96.6%); format: functional; conditions: MCF7, 24 h, read-out: Activity
# MCF7 [3] = test: Induction of apoptosis in human MCF7 cells assessed as early apoptotic cells at 5 uM after 24 hrs by Annexin V-FITC/propidium iodide staining based flow cytometry (reference value: 0.866%); format: functional
# MCF7 [4] = test: Induction of apoptosis in human MCF7 cells assessed as late apoptotic cells at 5 uM after 24 hrs by Annexin V-FITC/propidium iodide staining based flow cytometry (reference value: 0.309%); format: functional
# MCF7 [5] = test: Induction of apoptosis in human MCF7 cells assessed as late apoptotic cells after 24 hrs by Annexin V-FITC/propidium iodide staining based flow cytometry; format: functional, cell-based
# MCF7 [6] = test: Induction of apoptosis in human MCF7 cells assessed as viable cells at 10 uM after 24 hrs by Annexin V-FITC/propidium iodide staining based flow cytometry (reference value: 96.6%); format: functional; conditions: MCF7, 24 h, read-out: Activity
# A549 = test: Cytotoxicity against human A549 cells assessed as reduction in cell viability after 72 hrs by CCK-8 assay; format: functional, cell-based; conditions: A549, 72 h
# MCF7 [7] = test: Induction of apoptosis in human MCF7 cells assessed as necrotic cells at 5 uM after 24 hrs by Annexin V-FITC/propidium iodide staining based flow cytometry (reference value: 2.19%); format: functional
# MCF7 [8] = test: Cytotoxicity against human MCF7 cells assessed as reduction in cell viability after 72 hrs by CCK-8 assay; format: functional, cell-based; conditions: MCF7, 72 h
# Summary of the method: (§1)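 Cells were kept at 37 °C in DMEM with 10% nondialyzed FBS and 2 mM L-glutamine. The Oct4-GFP line is MCF-7 made stem-like by lentiviral Oct4-GFP overexpression. Cells were seeded at 3000/well and grown 24 h, then exposed to six concentrations of compound (DMSO solutions) for 72 h.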
# MCF7 [9] = test: Induction of apoptosis in human MCF7 cells assessed as late apoptotic cells at 10 uM after 24 hrs by Annexin V-FITC/propidium iodide staining based flow cytometry (reference value: 0.309%); format: functional
# MCF7 [10] = test: Induction of apoptosis in human MCF7 cells assessed as early apoptotic cells after 24 hrs by Annexin V-FITC/propidium iodide staining based flow cytometry; format: functional, cell-based
# MCF7 [11] = test: Induction of apoptosis in human MCF7 cells assessed as early apoptotic cells at 10 uM after 24 hrs by Annexin V-FITC/propidium iodide staining based flow cytometry (reference value: 0.866%); format: functional
# PC-9 = test: Cytotoxicity against human PC9 cells assessed as reduction in cell viability after 72 hrs by CCK-8 assay; format: functional, cell-based; conditions: PC-9, 72 h
# MCF7 [12] = test: Induction of apoptosis in human MCF7 cells assessed as necrotic cells at 10 uM after 24 hrs by Annexin V-FITC/propidium iodide staining based flow cytometry (reference value: 2.19%); format: functional
# MCF7 [13] = test: Cytotoxicity against human MCF7 cells expressing Oct4-GFP assessed as reduction in cell viability after 72 hrs by CCK-8 assay; format: functional, cell-based; conditions: MCF7, 72 h
# Summary of the method: as §1, with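 “h. CCK-8 was added for 2 h at 37 °C and A450 read to give IC50.” for “h.”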
# THP-1 [14] = test: Antiinflammatory activity in human THP1 cells assessed as inhibition of LPS-stimulated IL-10 level in serum at 10 uM preincubated for 2 hrs followed by LPS addition measured after 22 hrs by flow cytometry; format: functional, cell-based
# THP-1 [15] = test: Antiinflammatory activity in human THP1 cells assessed as inhibition of LPS-stimulated MCP-1 level in serum at 10 uM preincubated for 2 hrs followed by LPS addition measured after 22 hrs by flow cytometry; format: functional, cell-based
# THP-1 [16] = test: Antiinflammatory activity in human THP1 cells assessed as inhibition of LPS-stimulated IL-12p70 level in serum at 10 uM preincubated for 2 hrs followed by LPS addition measured after 22 hrs by flow cytometry; format: functional, cell-based
# THP-1 [17] = test: Antiinflammatory activity in human THP1 cells assessed as inhibition of LPS-stimulated TNFalpha production by measuring TNF-alpha level in serum at 10 uM preincubated for 2 hrs followed by LPS addition measured after 22 hrs by flow cytometry (reference value: 9900 +/- 300 pg/ml); format: functional
Structure (SMILES),Activity (THP-1 [1]),IC50 (A549),IC50 (MCF7 [8]),IC50 (PC-9),inhibition (THP-1 [14]),inhibition (THP-1 [15]),inhibition (THP-1 [16]),Activity (THP-1 [17]),other results
CC(C)=CCC/C(C)=C/Cc1cc(-c2coc3cc(O)ccc3c2=O)ccc1O,2700 pg/mL,,,,,,,,
COc1ccc(Cc2nc(/N=C3\NC(=O)N(C)C3=O)n(C)c2Cc2ccc(OC)c(OC)c2O)cc1 [PYRONAAMIDINE],,7.8 µM,5.2 µM,5.6 µM,,,,,viability at 5 µM (MCF7 [2]): 82%; Activity (MCF7 [3]): 10.2%; Activity (MCF7 [4]): 6.25%; Activity (MCF7 [5]): Dose-dependent effect; viability at 10 µM (MCF7 [6]): 34.8%; Activity (MCF7 [7]): 1.54%; Activity (MCF7 [9]): 30.1%; Activity (MCF7 [10]): Dose-dependent effect; Activity (MCF7 [11]): 32.3%; Activity (MCF7 [12]): 2.55%; IC50 (MCF7 [13]): 10 µM
CNC1=N/C(=N/c2nc(Cc3ccc4c(c3)OCO4)cn2C)C(=O)O1,7600 pg/mL,> 20 µM,> 20 µM,> 20 µM,inactive,inactive,inactive,9900 pg/mL,
COc1ccc(C2=C3C(=NC(=N)N3C)C(=O)c3c(OC)ccc(OC)c32)cc1,5400 pg/mL,> 20 µM,> 20 µM,> 20 µM,inactive,inactive,inactive,9700 pg/mL,
CC(=O)O[C@H]1C(=O)[C@@]2(C)[C@H]([C@H](OC(=O)c3ccccc3)[C@]3(O)C[C@H](OC(=O)[C@H](O)[C@@H](NC(=O)c4ccccc4)c4ccccc4)C(C)=C1C3(C)C)[C@]1(OC(C)=O)CO[C@@H]1C[C@@H]2O [PACLITAXEL],,0.0032 µM,,0.0027 µM,,,,,
Nc1cccc2c1C(=O)N(C1CCC(=O)NC1=O)C2=O (configuration not stated) [POMALIDOMIDE],,,,,,,,7500 pg/mL,
CN/C(N)=N\C(=O)Nc1nc(Cc2ccc3c(c2)OCO3)cn1C,5000 pg/mL,> 20 µM,> 20 µM,> 20 µM,inactive,inactive,inactive,7800 pg/mL,
